Measured values reported in ChEMBL document CHEMBL1629663, “Postantibiotic effects of telavancin against 16 gram-positive organisms” (Antimicrob Agents Chemother, 2009).
≈ marks a conversion by molar mass, not a printed value.

What was measured:
Staphylococcus aureus [1] = test: Antimicrobial activity against vancomycin-susceptible-, methicillin-resistant Staphylococcus aureus ATCC 33591 by microdilution method; type: functional
Staphylococcus aureus [2] = test: Antimicrobial activity against heterogenous vancomycin-intermediate-, methicillin-resistant Staphylococcus aureus 873 by microdilution method; type: functional
Staphylococcus aureus [3] = test: Antimicrobial activity against vancomycin-susceptible-, methicillin-resistant Staphylococcus aureus ATCC 33591 assessed as time required to induce post antibiotic sub-MIC effect at 0.4 times MIC […] by plate counting method; type: functional
Procedure, shortened: (§1)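 After 1 h preexposure to 10× MIC at 35°C and 1:1,000 dilution, cultures were split, and drug was re-added to final 0.2, 0.3 or 0.4× MIC, with a drug-free tube. Viable counts were taken every 2 h until McFarland 1 turbidity. Duration was derived from log10 CFU/ml versus time curves. Two experiments were run, each with a new inoculum.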

Staphylococcus aureus [4] = test: Antimicrobial activity against vancomycin-susceptible-, methicillin-resistant Staphylococcus aureus 1307 assessed as time required to induce post antibiotic sub-MIC effect at 0.4 times MIC […] by plate counting method; type: functional; procedure, shortened: as §1
Staphylococcus aureus [5] = test: Antimicrobial activity against heterogenous vancomycin-intermediate-, methicillin-resistant Staphylococcus aureus 618 assessed as time required to induce post antibiotic sub-MIC effect at 0.4 times MIC […] by plate counting method; type: functional
Procedure, shortened: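 PAE was first induced with 10× MIC for 1 h at 35°C (inoculum about 5 × 10^6 CFU/ml, Mueller-Hinton broth) and ended by 1:1,000 dilution. Cultures were then split and given 0.2, 0.3 or 0.4× MIC, with one tube left without drug. Viable counts were taken before exposure, after dilution, then every 2 h until McFarland no. 1 turbidity. Two separate experiments, each with a new inoculum.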

[6] = Protein binding healthy human serum; type: ADME, cell-free; conditions: read-out: PB
Staphylococcus aureus [7] = test: Antimicrobial activity against vancomycin-intermediate-, methicillin-resistant Staphylococcus aureus 1287 by microdilution method; type: functional
Enterococcus faecalis [8] = test: Antimicrobial activity against Enterococcus faecalis HMC 571 by microdilution method; type: functional
Staphylococcus aureus [9] = test: Antimicrobial activity against vancomycin-susceptible-, methicillin-resistant Staphylococcus aureus ATCC 33591 assessed as time required to induce sub-MIC effect at 0.2 times MIC exposed for 2 hrs by plate counting method; type: functional
Procedure, shortened: (§2)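 Sub-MIC effect: cultures not preexposed to drug were diluted and handled as in the PA-SME procedure in Mueller-Hinton broth with final 0.2, 0.3 or 0.4× MIC, plus a drug-free control. Viable plate counts were taken every 2 h until McFarland 1 turbidity. Duration was derived from growth curves. Two experiments were run, each with a new inoculum.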

Staphylococcus aureus [10] = test: Antimicrobial activity against vancomycin-susceptible-, methicillin-resistant Staphylococcus aureus 1306 assessed as time required to induce sub-MIC effect at 0.2 times MIC exposed for 2 hrs by plate counting method; type: functional; procedure, shortened: as §2
Staphylococcus aureus [11] = test: Antimicrobial activity against heterogenous vancomycin-intermediate-, methicillin-resistant Staphylococcus aureus 873 assessed as time required to induce sub-MIC effect at 0.2 times MIC […] by plate counting method; type: functional
Procedure, shortened: (§3)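 SME, viable plate count method: no prior drug exposure. About 5 × 10^6 CFU/ml in Mueller-Hinton broth at 35°C received 0.2, 0.3 or 0.4× MIC, alongside a drug-free tube. Counts were taken at the start, then every 2 h until McFarland no. 1 turbidity, as log10 CFU/ml against time. Two separate experiments, each with a new inoculum.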

Enterococcus faecalis [12] = test: Antimicrobial activity against Enterococcus faecalis ATCC 29212 assessed as time required to induce post antibiotic sub-MIC effect at 0.2 times MIC […] by plate counting method; type: functional
Procedure, shortened: (§4)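 Mueller-Hinton broth cultures of about 5 × 10^6 CFU/ml were pre-exposed to telavancin at 10× MIC for 1 h at 35°C, then diluted 1:1,000. Telavancin was re-added to final 0.2, 0.3 or 0.4× MIC, alongside a drug-free tube. Viable counts were taken before exposure, after dilution, then every 2 h until McFarland no. 1 turbidity. Duration comes from log10 CFU/ml-versus-time plots; two separate experiments with fresh inocula.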

Enterococcus faecium [13] = test: Antimicrobial activity against Enterococcus faecium HMC 588 assessed as time required to induce post antibiotic sub-MIC effect at 0.2 times MIC pre-exposed to Telavancin […] by plate counting method; type: functional; procedure, shortened: as §4
Staphylococcus aureus [14] = test: Antimicrobial activity against vancomycin-susceptible-, methicillin-resistant Staphylococcus aureus ATCC 33591 assessed as time required to induce sub-MIC effect at 0.3 times MIC exposed for 2 hrs by plate counting method; type: functional; procedure, shortened: as §2
Staphylococcus aureus [15] = test: Antimicrobial activity against vancomycin-susceptible-, methicillin-resistant Staphylococcus aureus 1307 assessed as time required to induce sub-MIC effect at 0.3 times MIC exposed for 2 hrs by plate counting method; type: functional; procedure, shortened: as §2
Staphylococcus aureus [16] = test: Antimicrobial activity against heterogenous vancomycin-intermediate-, methicillin-resistant Staphylococcus aureus 618 assessed as time required to induce sub-MIC effect at 0.3 times MIC […] by plate counting method; type: functional; procedure, shortened: as §3
Staphylococcus aureus [17] = test: Antimicrobial activity against vancomycin-intermediate-, methicillin-resistant Staphylococcus aureus 555 assessed as time required to induce sub-MIC effect at 0.3 times MIC […] by plate counting method; type: functional; procedure, shortened: as §3
Staphylococcus aureus [18] = test: Antimicrobial activity against vancomycin-intermediate-, methicillin-resistant Staphylococcus aureus 1287 assessed as time required to induce sub-MIC effect at 0.3 times MIC […] by plate counting method; type: functional; procedure, shortened: as §3
Staphylococcus aureus [19] = test: Antimicrobial activity against vancomycin-resistant-, methicillin-resistant Staphylococcus aureus 510 assessed as time required to induce sub-MIC effect at 0.3 times MIC exposed for 2 hrs by plate counting method; type: functional; procedure, shortened: as §2
Streptococcus agalactiae [20] = test: Antimicrobial activity against Streptococcus agalactiae HMC 5 assessed as time required to induce sub-MIC effect at 0.3 times MIC exposed for 2 hrs by plate counting method; type: functional
Procedure, shortened: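 Unexposed Mueller-Hinton broth cultures (about 5 × 10^6 CFU/ml, 35°C) were handled as in the PA-SME set but without the 10× MIC pre-exposure. They were diluted 1:1,000, then given telavancin at final 0.2, 0.3 or 0.4× MIC, with a drug-free control. Viable counts were taken every 2 h until McFarland no. 1 turbidity. Effect duration comes from log10 CFU/ml-time plots; two separate experiments with new inocula.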

Streptococcus agalactiae [21] = test: Antimicrobial activity against Streptococcus agalactiae HMC 5 assessed as time required to induce post antibiotic sub-MIC effect at 0.3 times MIC […] by plate counting method; type: functional; procedure, shortened: as §4
Enterococcus faecalis [22] = test: Antimicrobial activity against Enterococcus faecalis ATCC 29212 assessed as time required to induce post antibiotic sub-MIC effect at 0.3 times MIC […] by plate counting method; type: functional; procedure, shortened: as §4
Enterococcus faecium [23] = test: Antimicrobial activity against Enterococcus faecium HMC 588 assessed as time required to induce post antibiotic sub-MIC effect at 0.3 times MIC […] by plate counting method; type: functional; procedure, shortened: as §4
Staphylococcus aureus [24] = test: Antimicrobial activity against vancomycin-susceptible-, methicillin-resistant Staphylococcus aureus 1307 assessed as time required to induce sub-MIC effect at 0.4 times MIC exposed for 2 hrs by plate counting method; type: functional; procedure, shortened: as §2
Staphylococcus aureus [25] = test: Antimicrobial activity against vancomycin-intermediate-, methicillin-resistant Staphylococcus aureus 1287 assessed as time required to induce post antibiotic sub-MIC effect at 0.2 times MIC pre-exposed to Telavancin for 1 hr by plate counting method

CCCCCCCCCCNCCN[C@@]1(C)C[C@H](O[C@H]2[C@H](Oc3c4cc5cc3Oc3ccc(cc3Cl)[C@@H](O)[C@@H](NC(=O)[C@@H](CC(C)C)NC)C(=O)N[C@@H](CC(N)=O)C(=O)N[C@H]5C(=O)N[C@H]3C(=O)N[C@H](C(=O)N[C@H](C(=O)O)c5cc(O)c(CNCP(=O)(O)O)c(O)c5-c5cc3ccc5O)[C@H](O)c3ccc(c(Cl)c3)O4)O[C@H](CO)[C@@H](O)[C@@H]2O)O[C@@H](C)[C@H]1O [TELAVANCIN]
MIC (Staphylococcus aureus [1]): 0.25 µg/mL (≈ 0.142 µM) | MIC (Staphylococcus aureus [2]): 0.12 µg/mL (≈ 0.0684 µM) | PAE (Staphylococcus aureus [3]): > 10 h | PAE (Staphylococcus aureus [4]): > 10.5 h | PAE (Staphylococcus aureus [5]): 10.3 h | fraction unbound [6]: ≤ 0.1 | MIC (Staphylococcus aureus [7]): 0.5 µg/mL (≈ 0.285 µM) | MIC (Enterococcus faecalis [8]): 0.25 µg/mL (≈ 0.142 µM) | PAE (Staphylococcus aureus [9]): 0.3 h | PAE (Staphylococcus aureus [10]): 0.7 h | PAE (Staphylococcus aureus [11]): 0 h | PAE (Enterococcus faecalis [12]): 5.3 h | PAE (Enterococcus faecium [13]): 1.9 h | PAE (Staphylococcus aureus [14]): 1.4 h | PAE (Staphylococcus aureus [15]): 2.6 h | PAE (Staphylococcus aureus [16]): 1.5 h | PAE (Staphylococcus aureus [17]): 1.7 h | PAE (Staphylococcus aureus [18]): 0.4 h | PAE (Staphylococcus aureus [19]): 2.3 h | PAE (Streptococcus agalactiae [20]): 2.1 h | PAE (Streptococcus agalactiae [21]): 4.7 h | PAE (Enterococcus faecalis [22]): > 10.7 h | PAE (Enterococcus faecium [23]): 8.9 h | PAE (Staphylococcus aureus [24]): 6.3 h | PAE (Staphylococcus aureus [25]): 5.1 h
